Results as given in ChEMBL document CHEMBL1799951, “FimH antagonists for the oral treatment of urinary tract infections: from design and synthesis to in vitro and in vivo evaluation” (J Med Chem, 2010).
Active and inactive are the calls of the source. The calls are words filed in the database; no cut-off is given here.

Assays:
[1] = test system: Escherichia coli; assay: Antibacterial activity against Escherichia coli […] infected in urinary tract infection C3H/HeN mouse model assessed as log reduction in bacterial count in kidney of mouse at 50 mg/kg, iv administered as single dose 1 hr before infection and measured after 3 hrs post infection; type: functional, organism-based; parameters: dose 50 mg/kg
Method in brief: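 Female C3H/HeN mice given antagonist iv (100 μL PBS, tail vein) or po as suspension, then infected. Infection: isoflurane anaesthesia, bladder emptied, 50 μL UTI89 at about 10^9-10^10 CFU/mL via transurethral catheter. Six mice per group, killed 3 h post-inoculation. Kidneys plated on EMB agar. Reduction taken against the 3 h untreated control mean; Mann-Whitney test.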

[2] = AUC (0 to 24 hrs) in urine of urinary tract infection C3H/HeN mouse model at 50 mg/kg, iv administered as single dose measured after 6 hrs by LC-MS analysis; type: ADME, organism-based; parameters: time < 24 hr, dose 50 mg/kg, route intravenous
Method in brief: (§1)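 Female C3H/HeN mice (19-25 g) dosed once iv at 50 mg/kg in 100 μL PBS via tail vein. Blood and urine (10 μL) sampled at 6 min, 30 min, 1, 2, 4, 6, 8 and 24 h. Proteins precipitated with methanol, centrifuged, and supernatant quantified by LC-MS.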

[3] = Cmax in plasma of urinary tract infection C3H/HeN mouse model at 50 mg/kg, iv administered as single dose measured after 6 hrs by LC-MS analysis; type: ADME, organism-based; parameters: dose 50 mg/kg, route intravenous; method in brief: as §1
[4] = Stability of the compound in simulated intestinal fluid assessed as compound remaining after 2 hrs by LC-MS analysis; type: physicochemical; conditions: read-out: Stability
Method in brief: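 Simulated intestinal fluid (phosphate, NaOH, pancreatin, pH 6) at 37 °C, compound at 10 μM, 500 rpm. Samples at 0-120 min MeCN-quenched; LC-MS as % remaining versus initial.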

[5] = Cmax in urine of urinary tract infection C3H/HeN mouse model at 50 mg/kg, iv administered as single dose measured after 6 hrs by LC-MS analysis; type: ADME, organism-based; parameters: dose 50 mg/kg, route intravenous; method in brief: as §1
[6] = target: Mannose-binding protein C (Homo sapiens) (UniProt P11226); assay: Binding affinity to MBP at 1 mM
Method in brief: (§2)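 FimH-CRD (10 μg/mL), DC-SIGN-CRD-Fc (2.5 μg/mL) or MBP (10 μg/mL) coated overnight at 4 °C in 20 mM HEPES pH 7.4, 150 mM NaCl, 10 mM CaCl2. Competition against streptavidin-peroxidase TM-PAA polymer as in the FimH ELISA, test compounds at 1 mM. D-mannose at 50 mM as positive control.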

[7] = test system: Escherichia coli; assay: Antibacterial activity against Escherichia coli […] infected in urinary tract infection C3H/HeN mouse model assessed as log reduction in bacterial CFU in urine of mouse at 50 mg/kg, po administered as single dose 1 hr before infection and measured after 3 hrs post infection; type: functional; conditions: route intravenous, in the assay text read “iv administered” for “po administered”
[8] = Thermodynamic solubility of the compound at pH 6.5 after 24 hrs by LC-MS analysis; type: physicochemical; conditions: buffer, read-out: Therm_solubility
Method in brief: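 1 mg solid in 250 μL 50 mM phosphate pH 6.5, sonicated 15 min, shaken 2 h at 25 °C, left 24 h. pH measured, then filtered and diluted; concentration determined by LC-MS.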

[9] = Plasma protein binding […] by LC-MS analysis; type: ADME, cell-free; conditions: read-out: PPB (converted)
[10] = Lipophilicity, log D at pH 7.4 by miniatured shake flask method; type: physicochemical; conditions: buffer
Method in brief: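 Octanol-saturated 0.1 M phosphate pH 7.4 containing analyte at 1 μM, overlaid with octanol at two volume ratios, three wells each. Shaken 2 h at 25 °C, then centrifuged; aqueous phase measured by LC-MS. log D computed from depletion. Accepted when the ratio means agree within 0.1.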

[11] = target: Type 1 fimbrin D-mannose specific adhesin (Escherichia coli K-12) (UniProt P08191); assay: Ratio IC50 for compound to IC50 for n-heptyl R-D-mannopyranoside for His-tagged FimH expressed in Escherichia coli HM125
Method in brief: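 FimH-CRD-Th-6His (10 μg/mL) coated overnight at 4 °C in 20 mM HEPES, 150 mM NaCl, 1 mM CaCl2, pH 7.4, then blocked with 3% BSA. 4-fold compound dilutions in 5% DMSO competed with streptavidin-peroxidase TM-PAA polymer for 3 h at 25 °C. ABTS read at 415 nm, duplicates. IC50 divided by the IC50 of the heptyl mannoside reference run on the same plate.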

[12] = Permeability of the compound assessed as membrane retention by PAMPA method; type: ADME
Method in brief: (§3)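 PAMPA with GIT-0 lipid, donor analyte 50 μM at pH 5.0, 6.2 and 7.4 in quadruplicate, 16 h undisturbed incubation. Donor and acceptor quantified by UV and LC-MS.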

[13] = AUC (0 to 24 hrs) in plasma of urinary tract infection C3H/HeN mouse model at 50 mg/kg, iv administered as single dose measured after 6 hrs by LC-MS analysis; type: ADME, organism-based; parameters: time < 24 hr, dose 50 mg/kg, route intravenous; method in brief: as §1
[14] = target: T1, CD209 antigen (Homo sapiens) (UniProt Q9NNX6); assay: Binding affinity to Fc-IgG-tagged DC-SIGN carbohydrate recognizing domain at 1 mM; method in brief: as §2
T1 sequence (whole entry): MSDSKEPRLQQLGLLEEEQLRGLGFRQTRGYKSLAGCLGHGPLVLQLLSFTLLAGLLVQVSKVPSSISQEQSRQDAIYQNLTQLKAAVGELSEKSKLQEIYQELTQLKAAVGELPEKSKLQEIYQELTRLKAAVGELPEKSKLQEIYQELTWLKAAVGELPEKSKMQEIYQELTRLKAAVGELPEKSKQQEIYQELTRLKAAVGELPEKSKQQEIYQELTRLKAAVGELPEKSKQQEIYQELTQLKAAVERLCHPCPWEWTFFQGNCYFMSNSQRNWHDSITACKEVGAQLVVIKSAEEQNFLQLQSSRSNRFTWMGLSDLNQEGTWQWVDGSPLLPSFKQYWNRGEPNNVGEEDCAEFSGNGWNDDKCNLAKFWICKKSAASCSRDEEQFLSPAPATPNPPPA

[15] = Plasma protein binding in human by miniatured equilibrium dialysis method; type: ADME, cell-free; conditions: read-out: PPB (converted)
Method in brief: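 Human plasma adjusted to pH 7.5 with analyte at 10 μM, dialysed against 0.1 M phosphate pH 7.5 (MWCO 12-14 K) for 5 h at 37 °C in triplicate. Compartments MeCN-precipitated and measured by LC-MS; fb = 1 − cbuffer/cplasma.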

[16] = test system: Escherichia coli; assay: Antibacterial activity against Escherichia coli […] infected in urinary tract infection C3H/HeN mouse model assessed as reduction in bacterial count in kidney of mouse at 50 mg/kg, iv administered as single dose 1 hr before infection and measured after 3 hrs post infection
[17] = Stability of the compound in simulated gastrointestinal fluid assessed as compound remaining after 2 hrs by LC-MS analysis; type: physicochemical; conditions: read-out: Stability
[18] = Permeability coefficient, log Pe of the compound by PAMPA method; type: ADME; method in brief: as §3
[19] = Dissociation constant, pKa of the compound by NMR spectrometric analysis; type: physicochemical
[20] = AUC (0 to 24 hrs) in urine of urinary tract infection C3H/HeN mouse model at 50 mg/kg, po administered as single dose measured after 6 hrs by LC-MS analysis; type: ADME, organism-based; parameters: time < 24 hr, dose 50 mg/kg, route oral
Method in brief: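 Female C3H/HeN mice (19-25 g) gavaged once at 50 mg/kg. Compound dissolved in DMSO and diluted in 1% Tween-80/PBS as a suspension, or given in 200 μL PBS. Blood and urine sampled at 6 min to 24 h, methanol-precipitated, and analysed by LC-MS. For the prodrug, both parent and carboxylate metabolite were measured.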

[21] = test system: Escherichia coli; assay: Antibacterial activity against Escherichia coli […] infected in urinary tract infection C3H/HeN mouse model assessed as log reduction in bacterial CFU in bladder of mouse at 50 mg/kg, po administered as single dose 1 hr before infection and measured after 3 hrs post infection; type: functional; conditions: route intravenous, in the assay text read “iv administered” for “po administered”
[22] = test system: Liver; assay: Metabolic stability of the compound in mouse liver microsomes assessed as Cyp 450-mediated degradation at 2 uM after 30 mins by LC-MS analysis in presence of NADPH; conditions: 0.5 h

Sequence of Mannose-binding protein C (Homo sapiens) (P11226 whole entry): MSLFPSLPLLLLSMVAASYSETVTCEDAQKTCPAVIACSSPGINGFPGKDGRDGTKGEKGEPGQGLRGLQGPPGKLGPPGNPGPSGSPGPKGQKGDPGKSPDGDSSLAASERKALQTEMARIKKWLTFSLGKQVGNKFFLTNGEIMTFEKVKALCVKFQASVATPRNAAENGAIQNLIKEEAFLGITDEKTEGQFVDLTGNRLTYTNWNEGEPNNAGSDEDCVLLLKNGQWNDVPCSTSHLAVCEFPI
Sequence of Type 1 fimbrin D-mannose specific adhesin (Escherichia coli K-12) (P08191 whole entry): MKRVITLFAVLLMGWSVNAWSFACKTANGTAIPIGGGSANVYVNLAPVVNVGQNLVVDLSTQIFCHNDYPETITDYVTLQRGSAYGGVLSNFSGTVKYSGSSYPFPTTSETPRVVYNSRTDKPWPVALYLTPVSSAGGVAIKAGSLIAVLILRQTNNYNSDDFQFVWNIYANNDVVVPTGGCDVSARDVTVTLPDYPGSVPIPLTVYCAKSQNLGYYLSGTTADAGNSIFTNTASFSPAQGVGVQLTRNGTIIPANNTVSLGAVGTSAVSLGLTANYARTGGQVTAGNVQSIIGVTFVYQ

AUC(0-t) at 24 h [2] | Cmax [3] | remaining at 2 h [4] | Cmax [5] | Activity [6] | solubility thermodynamic at 24 h [8] | logD [10] | permeability [12] | AUC(0-t) at 24 h [13] | Activity [14] | remaining at 2 h [17] | Structure (SMILES) | Activity [1] | FC [7] | Activity [16] | also measured
2470 µg·h/mL | 35 µg/mL | 80% | 951 µg/mL | inactive | > 3 mg/mL | 1.65 | 21% | 34.3 µg·h/mL | inactive | 80% | CCCCCCCO[C@H]1O[C@H](CO)[C@@H](O)[C@H](O)[C@@H]1O | Active | 1.5 | Active | fraction unbound [9]: 0.19; Ratio IC50 [11]: 1; fraction unbound [15]: 0.19
210 µg·h/mL | 39.4 µg/mL | 80% | 588 µg/mL | inactive | > 3 mg/mL | -0.77 | 3.5% | 20.8 µg·h/mL | inactive | 80% | O=C([O-])c1ccc(-c2ccc(O[C@H]3O[C@H](CO)[C@@H](O)[C@H](O)[C@@H]3O)c(Cl)c2)cc1.[Na+] | Active | 2 | Active | permeability [18]: impermeable; pKa [19]: 3.98; AUC(0-t) at 24 h [20]: 2.7 µg·h/mL; FC [21]: 4; Stability [22]: Stable
